ChEMBL document CHEMBL1121744, “Synthesis and antihypertensive activity of a series of 8-substituted 1-oxa-3,8-diazaspiro[4.5]decan-2-ones” (J Med Chem, 1981)
Activity calls are given as the source filed them. The calls are words filed in the database; no cut-off is given here.

Assays:
Canis familiaris [1] = assay: Percent inhibition of the pressor responses to 0.75 ug/kg iv norepinephrine in pentobarbital-anesthetized dogs for a dose of 3.16 mg/kg; type: functional; settings: Canis lupus familiaris
Procedure, shortened: (§1)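 Pentobarbital-anesthetized dogs (35 mg/kg iv) with femoral arterial pressure recording. Epinephrine (1 μg/kg), norepinephrine (0.75 μg/kg) and phenylephrine (7.5 μg/kg) iv challenges were given about every 10 min before and after rising iv test doses, which were spaced 90 min apart. Value is % inhibition of the pressor response.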

Rattus norvegicus [2] = assay: The antihypertensive activity as percentage fall in systolic blood pressure in spontaneously hypertensive rats after a period of 2 hr for a dose of 25 mg/kg po; NS=Not significant; type: functional, organism-based; design: dose 25 mg/kg; settings: Artery
Procedure, shortened: (§2)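 Male Okamoto-Aoki SHR, trained, in groups of four matched for mean systolic pressure; one group per run received water vehicle. Oral dosing in water (0.1 mL per 10 g) on two consecutive mornings. After the day-2 dose, rats were restrained at 30.0 ± 1.0 °C. Systolic pressure was read by tail cuff (inflated to 300 mmHg, first pulse) at 1–4 h. % fall is versus the untreated control group, by 1-tail t test (p ≤ 0.05).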

Rattus norvegicus [3] = assay: The antihypertensive activity as percentage fall in systolic blood pressure in spontaneously hypertensive rats after a period of 3 hr for a dose of 25 mg/kg po; type: functional, Artery; procedure, shortened: as §2
Canis familiaris [4] = assay: Percent inhibition of the pressor responses to 1 ug/kg iv Epinephrine in pentobarbital-anesthetized dogs for a dose of 10 mg/kg; type: functional; settings: Canis lupus familiaris
Procedure, shortened: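 Dogs anesthetized with sodium pentobarbital 35 mg/kg iv; femoral artery cannulated for blood pressure, femoral vein for dosing. Epinephrine 1 μg/kg iv given at about 10-min intervals before and after increasing test doses. Test doses given iv at 90-min intervals. Result is per cent inhibition of the pressor response.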

Canis familiaris [5] = assay: Percent inhibition of the pressor responses to 7.5 ug/kg iv phenylephrine in pentobarbital-anesthetized dogs for a dose of 10 mg/kg; type: functional; settings: Canis lupus familiaris; procedure, shortened: as §1
Rattus norvegicus [6] = assay: The antihypertensive activity as percentage fall in systolic blood pressure in spontaneously hypertensive rats after a period of 2 hr for a dose of 50 mg/kg po

Question: What does the source list for CN1CC2(CCN(CC(O)C3COc4ccccc4O3)CC2)OC1=O (stereo unspecified)?
Answer: inhibition in vivo at 3.16 mg/kg (Canis familiaris [1]): 69%; Decrease in blood pressure (Rattus norvegicus [2]): inactive; Decrease in blood pressure (Rattus norvegicus [3]): 15%

Question: For O=C1NCC2(CCN(CCc3c[nH]c4ccccc34)CC2)O1, which inhibition in vivo at 10 mg/kg (Canis familiaris [4]) is on record?
Answer: The inhibition in vivo at 10 mg/kg was 97%.

Question: And the inhibition in vivo at 10 mg/kg (Canis familiaris [5])?
Answer: The inhibition in vivo at 10 mg/kg was 100%.

Question: And the “Decrease in blood pressure” value (Rattus norvegicus [6])?
Answer: Its value is 10%.
